Bioassay records: PubChem, several laboratories
Mdm2-MdmX inh – disrupts the human Mdm2-MdmX interaction; O15151+Q00987; SaOS-2 split-luciferase Mdm2/MdmX complementation, luminescence; inhibition, % at 8 µM; 330,000 tested, 3% active;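 active = inhibition of at least 50% at 8 µM in the primary screen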
UPR XBP1 act – activators of adaptive arm of unfolded protein response (XBP1) | CHO-XBP1 luciferase reporter, IRE1-XBP1 UPR activation, luminescence; percent of tunicamycin response, DMSO as zero | 330,000 tested, 0.33% active | AID 463104 | activation, % at 20 µM;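 active = versus positive control, 20 µM dose yields 30% or more activation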;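 also: 100% = tunicamycin at 10 µg/mL and 0% = DMSO only wells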
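Material: CHO-XBP1 cells stably carrying IRE1-XBP1-driven luciferase reporter / Amount: 1000 cells per well / Compound: 20 µM, 1% DMSO / Times: 6 h treatment, 37 °C / Detection: luciferase luminescence / Measure: % activation of reporter signal versus tunicamycin and DMSO controls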
UPR CHOP act – activators of apoptotic arm of unfolded protein response (CHOP); 330,000 tested, 0.34% active; CHO-CHOP luciferase reporter, UPR activation, luminescence; percent of tunicamycin response over DMSO baseline; activation, % at 10 µM; AID 449763;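 active = at 10 µM dose, activation of 40% or more, normalized to positive control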;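 also: 100% = tunicamycin at 10 µg/mL and 0% = DMSO alone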
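Test system: CHO-CHOP cells, stable luciferase reporter of PERK-eIF2a-CHOP signalling | Quantity: 500 CHO-CHOP cells per well | Buffer or medium: F12 plus 10% serum | Compound dosing: 10 µM single point, 0.5% DMSO | Schedule: 6 h compound treatment, 37 °C | Signal: Luciferase luminescence | Control set: Tunicamycin high control, DMSO low control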
CSC inhib – cancer stem cell inhibition. cancer stem cell-like cells viability, luminescence. inhibition, % at 7.5 µM. 300,000 tested, 1.1% active. AID 2717; in the data active = inhibition above about 75%; inconclusive = no clear call, values can overlap the other calls; tested in HMLE shEcad cells
Beta cell apopt – beta cell apoptosis inhibition; protection from apoptosis, % (concentration not given with the values); AID 435005; 300,000 tested, 0.8% active; INS-1E cytokine-induced death, ATP luminescence, 48 h; percent of positive-control rescue, neutral wells zero;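 active = Every replicate reaches about 75%, or at least half do and their mean reaches it too, limit read from the data; inconclusive = At least half of replicates reach the limit but their mean does not; inactive = Under half of replicates reach the limit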;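 also: 0% = cytokine-treated negative control wells and 100% = positive control rescue; higher means more ATP so stronger rescue from cytokine killing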
SKKanGAS inh – inhibitors of SKKanGAS S. pyogenes growth in kanamycin (SK-promoter or general growth effect) | inhibition, % at 7.5 µM | BacTiter-Glo, 6 h | 300,000 tested, 1.3% active;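 active = mean replicate score, as percent of positive control median, at least 50; inconclusive = mean below 50 but one replicate at or above 50; inactive = mean and every replicate below 50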;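 also: strain carries kanamycin resistance gene driven by streptokinase promoter and grows in 40 µg/ml kanamycin; loss of luminescence reflects streptokinase promoter inhibition or plain growth inhibition; 0% = median of DMSO wells and 100% = positive control at its reference dose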
Mdm2 MdmX conf – confirmation of human Mdm2/MdmX interaction inhibitors; 10,000 tested, 55% active; inhibition, % at 8 µM; Mdm2-MdmX binding, luminescent assay; shares compounds with Mdm2-MdmX inh; in the data active = inhibition above about 40%
FLuc counter – inhibits full-length luciferase, flagging false Mdm2/MdmX hits | shares compounds with Mdm2-MdmX inh | SaOS-2 full-length luciferase counterscreen, luminescence | inhibition, % at 8 µM | 6,200 tested, 77% active;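 active = mean inhibition at 8 µM reaching about 37%, which flags the compound as non-specific, limit read from the data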;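 also: p53-null SaOS-2 cells with luciferase driven by a doxycycline-inducible promoter; compound on cells about two nights before reading with doxycycline added after day one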
An asterisk follows results filed as active; ? = inconclusive; · = no result given. Compounds with a hit are over-represented: about 4.8% of the library has one in this group of screens.

SMILES | Mdm2-MdmX inh | UPR XBP1 act | UPR CHOP act | CSC inhib | Beta cell apopt | SKKanGAS inh | Mdm2 MdmX conf | FLuc counter
COc1cccc(/C=N/NC(=O)CNC(=O)COc2cccc(C)c2)c1O | 54* | -3 | -1 | 60 | 35 | 10 | 47* | 45*
CN(C(=O)Cc1c(C(=O)O)n(C)c2ccccc12)c1cccc(C(F)(F)F)c1 | -11 | -1 | 1 | -4 | -1 | -1 | · | ·
O=C1CCCc2c1cc(C(=O)Nc1ccc(Br)cn1)c(=O)n2-c1ccccc1 | 57* | 0 | -1 | -7 | 1 | 17 | 30 | ·
CC(=O)Nc1ccc(Nc2cc(C)nc3c(-c4ccc(Cl)cc4)cnn23)cc1 | 81* | -1 | 6 | · | 7 | 29 | 87* | 156*
Cc1ccc(NC(=O)c2ccc(NCCCN3CCOCC3)c([N+](=O)[O-])c2)cc1Cl | 56* | 1 | 0 | 51 | 24 | -1 | 37 | 69*
CN1CCCN(C(=O)CNC(=O)c2ccc(Cl)cc2Cl)CC1 | 3 | 2 | 1 | 7 | 2 | · | · | ·
Cn1c(=O)c2c(nc(NCC3CCCC(CN)C3)n2Cc2ccc(Cl)cc2Cl)n(C)c1=O (stereo not drawn) | 58* | -4 | -1 | 47 | 27 | -1 | 42* | 65*
Cn1ccnc1Sc1cc(Cl)ccc1[N+](=O)[O-] | -35 | 1 | -1 | -5 | -8 | -18 | · | ·
COCCCNC(=O)c1ccc(Cn2c(=O)c3ccccc3n(Cc3ccc(C)cc3)c2=O)cc1 | 56* | -1 | -4 | -1 | -4 | 11 | 24 | ·
COc1ccccc1NC(=O)CSc1ccc(-c2ccc(-n3ccnc3)cc2)nn1 | -19 | -1 | 2 | 0 | · | -2 | · | ·
CN(CC(=O)Nc1ccccc1Br)C(=O)CN1CCN(Cc2cccc(Cl)c2)CC1 | 0 | -1 | -1 | · | · | · | · | ·
N/C(=N\OC(=O)CC(c1ccccc1)c1ccccc1)c1cccnc1 | 88* | -3 | -1 | 22 | 2 | -20 | 64* | 100*
COc1cccc(Cn2nc3c4cc(F)ccc4n(Cc4ccc(F)cc4)cc-3c2=O)c1 | 15 | -8 | -2 | · | · | -2 | · | ·
COc1ccc(Cl)cc1NC(=O)c1cccc(-n2cnnn2)c1 | 23 | 1 | 1 | · | · | · | · | ·
CCCn1c(NC(=O)c2ccco2)nc2ccccc21 | 41 | 0 | 3 | 1 | 3 | -10 | · | ·
CC1CCCN(C(=O)C2CCN(S(=O)(=O)c3cccc4nonc34)CC2)C1 (stereo not drawn) | -9 | 0 | -1 | -12 | 4 | 14 | · | ·
Cc1ccc(OCc2cc(C(=O)N3CC4C[C@@H]5CC3C[C@H](C4)C5)no2)cc1C | -24 | -4 | 6 | -7 | -1 | 31 | · | ·
CCC(=O)N1CCc2cc(S(=O)(=O)CCC(=O)N(C)c3ccc(OC)cc3)ccc21 | 16 | -4 | 0 | -6 | -6 | -4 | · | ·
CC(NC(=O)CSc1nnnn1C1CC1)c1ccccc1Br (stereo not drawn) | -14 | 0 | 3 | -18 | 0 | · | · | ·
COc1ccc(N2CC(NC(=O)N3CCN(C(=O)c4ccco4)CC3)CC2=O)cc1OC (stereo not drawn) | 15 | 2 | 0 | -6 | · | -11 | · | ·
Cc1cc(=O)[nH]c(SCC(=O)Nc2ccc(F)cc2)c1C#N | 11 | -2 | 0 | -11 | -1 | 23 | · | ·
Cc1ccc(S(=O)(=O)Nc2ccccc2C(=O)Nc2nc(-c3ccc(F)cc3)cs2)cc1 | 86* | 4 | 16 | 0 | 99* | 106* | 90* | 22
C/C(=N\NC(=O)c1cccc(F)c1)c1ccc(Br)s1 | 72* | 9 | -1 | 50 | 9 | -17 | 49* | 44*
CC(=O)c1cccc(OCC(O)CNCCc2ccc(Cl)cc2)c1 (stereo not drawn) | -32 | -2 | -1 | 13 | -4 | 4 | · | ·
O=C(NC1CCCC1)c1sc(=S)n2c1[nH]c(=O)c1ccccc12 | 57* | 0 | 0 | 58 | 6 | 30 | 9 | ·
SMILES | Mdm2-MdmX inh | UPR XBP1 act | UPR CHOP act | CSC inhib | Beta cell apopt | SKKanGAS inh | Mdm2 MdmX conf | FLuc counter
CN1CCN(CC(=O)c2cc(C(C)(C)C)c(O)c(C(C)(C)C)c2)CC1 | -12 | -2 | 1 | 1 | -4 | 2 | · | ·
COc1ccc(OC)c(Nc2c3ccccc3nc3ccccc23)c1 | 73* | -2 | 3 | ? | 22 | 0 | 65* | 60*
COCCN1C(=O)C(=O)/C(=C(/O)c2ccc(S(=O)(=O)N3CCCCC3)cc2)C1c1ccc(OC)cc1 (stereo not drawn) | 11 | -1 | -1 | -3 | 2 | -3 | · | ·
CCCCNC(=O)c1ccc2c(c1)C(=O)N(Cc1ccncc1)C2=O | 2 | -5 | -3 | · | -2 | 1 | · | ·
O=C(COC(=O)c1ccc(Br)o1)NCc1ccccc1Cl | -1 | -1 | -1 | -4 | -8 | · | · | ·
Clc1ccc(CSc2nncn2-c2ccc3c(c2)OCCO3)cc1 | 51* | 1 | 0 | 75 | 0 | 17 | 60* | 48*
CC(NC(=O)COc1cccnc1[N+](=O)[O-])c1ccc(Cl)cc1 (stereo not drawn) | 6 | 1 | 0 | 15 | -4 | -15 | · | ·
CCOc1nc(N=C(N)N)nc2c(C)cccc12 | 56* | 0 | -1 | -16 | 48 | -2 | 30 | ·
CN(Cc1ccccc1)S(=O)(=O)c1ccc(NC(=S)NC(=O)C2CCCC2)cc1 | 56* | 2 | 0 | 66 | 7 | 10 | 58* | 61*
O=C(c1ccc(S(=O)(=O)c2ccc(F)cc2)c([N+](=O)[O-])c1)N1CCCCCC1 | 56* | -2 | 5 | 33 | 41 | -1 | 31 | 30
COc1cccc(/C=C2\SC(=S)N(CCC(=O)N3CCCCC3CCO)C2=O)c1 (stereo not drawn) | 77* | -7 | 3 | 20 | -33 | -6 | 45* | 40*
COc1ccc(/C=N\NC(=O)c2ccccc2Cl)cc1COc1c(F)c(F)c(F)c(F)c1F | 56* | -1 | -1 | 72 | 4 | 10 | 22 | ·
CCN1C(=O)c2cccc3c(NC(=O)c4ccc(S(=O)(=O)N(C)C)cc4)ccc1c23 | 59* | 7 | -3 | -4 | -2 | 0 | 33 | 64*
COc1ccc(C(=O)Nc2ccc(Oc3nc(C)nc4sc(-c5ccccc5)cc34)cc2)cc1OC | 56* | 4 | 6 | 37 | 35 | 22 | -4 | ·
N#Cc1c(NC(=O)CSc2nnc(-c3ccncc3)n2CC2CCCO2)sc2c1CCCC2 (stereo not drawn) | 22 | 1 | -1 | 0 | 4 | -2 | · | ·
